This note sets out measurements from ChEMBL document CHEMBL3232800, “Polyfluorinated bis-styrylbenzenes as amyloid-β plaque binding ligands” (Bioorg Med Chem, 2014).

The pKi is the negative decadic logarithm of the Ki, by convention in mol/L. In general, logP refers to a log measure of how a compound divides between an organic and an aqueous phase.

pKi: −log10 of the molar value. Active and inactive are the calls of the source. The rule behind the calls is not given here.

Data set [1] has as its target T1, Amyloid-beta precursor protein (Homo sapiens, UniProt P05067). Kind of data set: Binding affinity to beta-amyloid plaque in APP/PS1 transgenic mouse brain at 100 uM by fluorescence microscopic analysis. The format is tissue-based. Summed up: (§1)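 Sections were stained for 10 min in darkness with compound diluted from 3 mM DMSO stocks to 1, 10 or 100 µM in 2:3 PBS/ethanol and sonicated 15 min. Tissue was paraffin sections of Braak IV human AD medial temporal cortex (8 µm), 14-month APP/PS1 mouse brain and age-matched controls. Sections were rinsed, then 0.1% NaOH in 80% ethanol for 2 min. Read by slide-scanner fluorescence with a DAPI cube (Ex 365, Em 445/50 nm) at constant settings; assessment was qualitative.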

In data set [2] the target is T1, Amyloid-beta precursor protein. Kind of data set: Binding affinity to beta-amyloid plaque in Alzheimer's disease patient brain at 10 uM by fluorescence microscopic analysis. In a few lines:
as §1

For data set [3], the system named is Mus musculus. As to the kind of experiment: Binding affinity to beta-amyloid plaque in APP/PS1 transgenic mouse brain at 30 umol/kg, iv after 1 day by fluorescence microscopic analysis. The format is functional, organism-based. In a few lines:
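APP/PS1 mice aged 12–14 months, with age-matched wildtype (n = 2 per compound), got an iv dose of 30 µmol/kg from a 0.05 M solution in 1:1 DMSO/Cremophor diluted with PBS to 200 µl. After one day they were perfused with 4% PFA and brains cryoprotected in sucrose/PFA. Brains were cut into 30 µm cryosections and imaged by the same fluorescence slide-scanner set-up.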

In data set [4] the target is T1, Amyloid-beta precursor protein. Kind of data set: Displacement of [3H]chrysamine G from fibrillar amyloid beta (1 to 40) (unknown origin) after 1 hr by liquid scintillation spectrophotometric analysis. Summed up: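 Competition binding was run at room temperature in 1 ml of 150 mM Tris-HCl, 20% ethanol, pH 7.0. Test compound ranged 30 µM to 30 pM (from 3 mM DMSO stocks, sonicated) against 5 nM [3H]chrysamine G and 50 nM synthetic Aβ1-40 fibrils. Nonspecific binding was taken with 1 µM Methoxy-X04.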
For orientation: Displacement assays read how much labelled ligand stays bound in the presence of the test substance.

For data set [5] the target is unchanged. Kind of data set: Binding affinity to beta-amyloid plaque in Alzheimer's disease patient brain at 100 uM by fluorescence microscopic analysis. In a few lines:
as §1

Data set [6] has the same target. Kind of data set: Binding affinity to beta-amyloid plaque in APP/PS1 transgenic mouse brain at 1 uM by fluorescence microscopic analysis. The format is tissue-based. Summed up:
as §1

Data set [7] in a line: Partition coefficient, log P of the compound in methanol-water mixture by HPLC analysis. The format is physicochemical. Summed up: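 Eluent A was 0.02 M Na2HPO4 phosphate buffer, pH 7.0, and eluent B was 0.25% octanol in methanol. Samples came from 0.5 mg/ml methanol stocks. Values above 7 are not reliably measured.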
Data set [8] concerns the target T1, Amyloid-beta precursor protein. As to the kind of experiment: Binding affinity to fibrillar amyloid beta (1 to 40) (unknown origin) assessed as fluorescence intensity relative to Methoxy-X04.
For data set [9] the target is unchanged. As to the kind of experiment: Binding affinity to fibrillar amyloid beta (1 to 40) (unknown origin) assessed as fluorescence intensity relative to control.
Data set [10] shares this target. Kind of data set: Binding affinity to fibrillar amyloid beta (1 to 40) (unknown origin) at 1.92 mM by [19F]-NMR spectrometric analysis.
Data set [11] shares this target. As to the kind of experiment: Binding affinity to beta-amyloid plaque in APP/PS1 transgenic mouse brain homogenate at 1.92 mM by [19F]-NMR spectrometric analysis. The format is tissue-based.
Data set [12] has as its system Mus musculus. Kind of data set: Binding affinity to beta-amyloid plaque in APP/PS1 transgenic mouse brain at 30 umol/kg, iv after 24 hrs by [19F]-NMR spectrometric analysis. The format is functional, organism-based.
Setting [13] is: methanol-water mixture, read-out: logP.

T1 sequence (P05067 whole entry): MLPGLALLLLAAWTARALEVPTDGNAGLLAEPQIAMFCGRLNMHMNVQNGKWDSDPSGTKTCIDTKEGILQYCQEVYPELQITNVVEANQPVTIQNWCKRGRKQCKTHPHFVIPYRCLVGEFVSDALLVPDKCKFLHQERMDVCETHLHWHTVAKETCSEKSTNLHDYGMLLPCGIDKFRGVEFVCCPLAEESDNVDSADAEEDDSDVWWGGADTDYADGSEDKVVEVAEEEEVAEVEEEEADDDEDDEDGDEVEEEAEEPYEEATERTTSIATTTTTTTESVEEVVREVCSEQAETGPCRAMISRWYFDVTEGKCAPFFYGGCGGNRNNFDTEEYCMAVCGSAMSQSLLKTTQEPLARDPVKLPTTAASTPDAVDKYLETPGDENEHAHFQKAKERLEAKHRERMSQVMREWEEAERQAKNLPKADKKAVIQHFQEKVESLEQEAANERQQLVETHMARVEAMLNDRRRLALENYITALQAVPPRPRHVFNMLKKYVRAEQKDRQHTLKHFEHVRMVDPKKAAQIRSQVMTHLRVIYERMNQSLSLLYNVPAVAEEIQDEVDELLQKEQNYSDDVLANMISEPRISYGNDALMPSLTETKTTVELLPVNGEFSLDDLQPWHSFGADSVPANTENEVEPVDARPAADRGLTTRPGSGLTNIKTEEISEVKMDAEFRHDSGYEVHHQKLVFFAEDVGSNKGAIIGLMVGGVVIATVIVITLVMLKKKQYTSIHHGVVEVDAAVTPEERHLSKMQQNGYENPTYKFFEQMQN

As for `Oc1ccc(/C=C/c2ccc(/C=C/c3ccc(O)cc3)c(OCC(F)(F)F)c2)cc1`, the result (in data set [1]; in the data set with Mus musculus [3]; in data set [5]; in [6]) was Active. In addition, the result in data set [2] was inactive. The same molecule showed a negative-log Ki (pKi) in data set [4] of 7.41. Moreover, the logP in data set [7] (setting [13]) worked out at 5.25. For the same molecule, the RFU in [8] worked out at 7. In [9], the fold change (FC) turned out to be 4.1.

Turning to `Oc1cc(/C=C/c2ccc(OC(F)(F)F)cc2)ccc1/C=C/c1ccc(OC(F)(F)F)cc1`, the outcome (in data set [1]; in data set [2]; with Mus musculus [3]; in data set [5]; in data set [6]) was Active. In addition, the log partition coefficient (logP) in data set [7] (setting [13]) is more than 7. Moreover, the RFU in data set [8] was 13. In addition, the fold change (FC) in data set [9] was determined as 7.4.

Regarding `COc1cc(/C=C/c2ccc(O)cc2)c(OC)cc1/C=C/c1ccc(O)cc1`, the result (in [2]; with Mus musculus [3]; in data set [6]) was inactive. Further, the logP in data set [7] (setting [13]) was 5.

For `COc1cc(/C=C/c2ccc(C(F)(F)C(F)F)cc2)ccc1/C=C/c1ccc(C(F)(F)C(F)F)cc1`, the result (in [1]; in data set [2]; in the data set on Mus musculus [3]; in data set [5]; in data set [6]) was Active. Besides, in [7] (setting [13]), the logP is more than 7. For the same molecule, the RFU in data set [8] was 1. The fold change (FC) in data set [9] is less than 1.

As to `COc1cc(/C=C/c2ccc(OC(F)(F)F)cc2)ccc1/C=C/c1ccc(OC(F)(F)F)cc1`, the outcome (in data set [1]; in data set [2]; in the data set on Mus musculus [3]; in data set [5]; in [6]) was Active. Besides, in data set [7] (setting [13]), the logP was more than 7. For the same molecule, the RFU in data set [8] amounted to 3. Moreover, the fold change (FC) in [9] is less than 1.

`Oc1ccc(/C=C/c2ccc(/C=C/c3ccc(O)cc3)c(C(F)(F)F)c2)cc1`: the outcome (in data set [1]; with Mus musculus [3]; in data set [5]; in [6]) was Active. Moreover, in data set [2], the outcome was inactive. Further, the pKi in data set [4] is 6.61. The logP in data set [7] (setting [13]) came to 5.64. Also, in data set [8], the RFU was determined as 19. For the same molecule, the fold change (FC) in [9] worked out at 10.7.

Consider `COc1cc(/C=C/c2ccc(CO)cc2)ccc1/C=C/c1ccc(CO)cc1`, for which the outcome (in data set [1]; in data set [2]; with Mus musculus [3]; in data set [5]; in data set [6]) was Active. Further, the logP in data set [7] (setting [13]) amounted to 4.99. Further, in [8], the RFU amounted to 26. In addition, the fold change (FC) in [9] is 4.1.

As to `Oc1ccc(/C=C/c2ccc(/C=C/c3ccc(O)cc3)c(OCCCC(F)(F)F)c2)cc1`, the outcome in data set [2] and in data set [6] was inactive. For the same molecule, the outcome in the data set with Mus musculus [3] was Active. The molecule also showed a pKi in data set [4] of 7.25. The log partition coefficient (logP) in [7] (setting [13]) stood at 5.79. Besides, in data set [8], the RFU came out at 2. For the same molecule, the fold change (FC) in data set [9] is 4.3.

With `COc1cc(/C=C/c2ccc(C(F)(F)F)cc2)ccc1/C=C/c1ccc(C(F)(F)F)cc1`, the outcome (in data set [1]; in data set [2]; in the data set on Mus musculus [3]; in [5]; in data set [6]) was Active. The log partition coefficient (logP) in data set [7] (setting [13]) was more than 7. The RFU in [8] turned out to be 1. In addition, in [9], the fold change (FC) was less than 1.

For the molecule `COc1cc(/C=C/c2ccc(OC)c(C(F)(F)F)c2)ccc1/C=C/c1ccc(OC)c(C(F)(F)F)c1`, the outcome in data set [1], in data set [5] and in [6] was Active. The outcome (in data set [2]; with Mus musculus [3]) was inactive. Further, in data set [7] (setting [13]), the logP was more than 7. For the same molecule, the RFU in data set [8] stood at 4. In data set [9], the fold change (FC) is less than 1.

On to `Oc1cc(/C=C/c2ccc(C(F)(F)C(F)F)cc2)ccc1/C=C/c1ccc(C(F)(F)C(F)F)cc1`, for which the outcome (in data set [1]; in data set [2]; in the data set on Mus musculus [3]; in [5]; in [6]) was Active. Moreover, the logP in data set [7] (setting [13]) was more than 7.

For `Oc1ccc(/C=C/c2ccc(/C=C/c3ccc(O)cc3)c(OC(C(F)(F)F)(C(F)(F)F)C(F)(F)F)c2)cc1`, the outcome (in data set [10]; with Mus musculus [12]) was inactive. In addition, the outcome (in data set [1]; in data set [2]; in data set [11]; in the data set on Mus musculus [3]; in [5]; in data set [6]) was Active. Moreover, the pKi in data set [4] is 7.07. For the same molecule, the logP in data set [7] (setting [13]) is more than 7. For the same molecule, the RFU in [8] was found to be 38. Further, the fold change (FC) in data set [9] was 17.8.

With `COc1cc(/C=C/c2ccc(O)cc2)ccc1/C=C/c1ccc(O)cc1`, the outcome (in data set [1]; in [2]; in the data set with Mus musculus [3]; in data set [5]; in data set [6]) was Active. In addition, the pKi in [4] was 7.62. The logP in [7] (octanol/water) worked out at 4.84. For the same molecule, the RFU in data set [8] was 100. For the same molecule, the fold change (FC) in data set [9] came out at 9.8.

On to `Oc1cc(/C=C/c2ccc(C(F)(F)F)cc2)ccc1/C=C/c1ccc(C(F)(F)F)cc1`, for which the outcome (in [1]; in [2]; in the data set on Mus musculus [3]; in data set [5]; in data set [6]) was Active. In data set [7] (setting [13]), the logP was 6.18. Further, the RFU in data set [8] worked out at 2. Further, in [9], the fold change (FC) turned out to be 3.6.
